Experimental data taken from ChEMBL document CHEMBL4229374 (Eur J Med Chem, 2018).
Calls of active or inactive are those of the source. The rule behind the calls is not given here.

Columns and labels:
[1] = molecular target: T1, Aldo-keto reductase family 1 member C2 (Homo sapiens, UniProt P52895); assay: Inhibition of recombinant N-terminal GST-tagged human AKR1C2 expressed in Escherichia coli BL21 (DE) Codon Plus RP cells using S-tetralol as substrate in presence of NADP+ by fluorimetric analysis
T1 sequence (P52895 whole entry): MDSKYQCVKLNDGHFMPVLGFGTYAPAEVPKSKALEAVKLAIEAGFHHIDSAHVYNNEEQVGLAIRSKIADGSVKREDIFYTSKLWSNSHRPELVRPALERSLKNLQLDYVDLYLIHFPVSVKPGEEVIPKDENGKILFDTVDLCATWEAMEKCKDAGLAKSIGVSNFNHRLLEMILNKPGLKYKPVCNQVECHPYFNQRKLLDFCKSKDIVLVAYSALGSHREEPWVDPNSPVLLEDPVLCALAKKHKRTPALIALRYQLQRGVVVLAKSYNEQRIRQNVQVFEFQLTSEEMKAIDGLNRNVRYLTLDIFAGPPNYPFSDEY
In short: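 GST-tagged AKR1C2 purified on glutathione sepharose with thrombin cleavage. Percent inhibition from initial velocities versus solvent controls. IC50 as means of two experiments, each in triplicate.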

[2] = system: CWR22R; assay: Synergistic antiproliferative activity against human 22Rv1 cells assessed as reduction in cell viability at 20 uM after 72 hrs in presence of abiraterone by sulforhodamine B colorimetric proliferation assay; format: functional
[3] = molecular target: T2, Prostaglandin G/H synthase 1 (Ovis aries, UniProt P05979); assay: Inhibition of ovine COX1 assessed as reduction in PGF2alpha production by ELISA
T2 sequence (P05979 whole entry): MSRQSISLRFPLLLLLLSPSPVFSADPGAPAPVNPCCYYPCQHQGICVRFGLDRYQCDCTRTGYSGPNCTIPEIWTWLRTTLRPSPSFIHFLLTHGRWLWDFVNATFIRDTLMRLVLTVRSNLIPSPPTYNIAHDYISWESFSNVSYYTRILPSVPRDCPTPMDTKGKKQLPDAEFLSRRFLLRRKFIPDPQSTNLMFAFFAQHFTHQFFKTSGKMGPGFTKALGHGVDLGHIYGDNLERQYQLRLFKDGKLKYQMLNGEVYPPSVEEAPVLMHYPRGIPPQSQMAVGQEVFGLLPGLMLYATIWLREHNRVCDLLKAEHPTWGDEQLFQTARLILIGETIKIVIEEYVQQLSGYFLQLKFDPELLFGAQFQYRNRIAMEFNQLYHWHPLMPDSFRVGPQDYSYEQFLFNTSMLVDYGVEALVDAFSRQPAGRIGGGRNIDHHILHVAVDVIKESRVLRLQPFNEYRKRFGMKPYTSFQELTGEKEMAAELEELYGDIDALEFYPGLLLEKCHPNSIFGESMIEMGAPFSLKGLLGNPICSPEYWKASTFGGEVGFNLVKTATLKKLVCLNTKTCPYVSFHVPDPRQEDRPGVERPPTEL
In short: (§1)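 Ovine COX1 or human COX2 reaction in a commercial inhibitor screening kit. PGH2 formed is reduced with SnCl2 to PGF2α, which is quantified by enzyme immunoassay (absorbance). Single-point inhibition at 100 µM given as % ± SE. IC50 by linear regression. Mean ± SE of at least three experiments.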

[4] = molecular target: Prostaglandin G/H synthase 2 (Homo sapiens) (UniProt P35354); assay: Inhibition of human COX2 assessed as reduction in PGF2alpha production at 100 uM by ELISA; conditions: human COX2 enzyme
[5] = molecular target: T3, COX1 (prostaglandin G/H synthase 1) (Ovis aries, UniProt P05979); assay: Inhibition of ovine COX1 assessed as reduction in PGF2alpha production at 100 uM by ELISA; conditions: sheep, ovine COX1 enzyme; in short: as §1
T3 sequence (P05979 whole entry): T2 sequence (P05979 whole entry)

[6] = system: CWR22R; assay: Synergistic antiproliferative activity against human 22Rv1 cells assessed as reduction in cell viability at 20 uM after 72 hrs in presence of enzalutamide by sulforhodamine B colorimetric proliferation assay; format: functional
[7] = molecular target: T4, Aldo-keto reductase family 1 member C3 (Homo sapiens, UniProt P42330); assay: Inhibition of recombinant N-terminal GST-tagged human AKR1C3 expressed in Escherichia coli BL21 (DE) Codon Plus RP cells using S-tetralol as substrate in presence of NADP+ by fluorimetric analysis
T4 sequence (P42330 whole entry): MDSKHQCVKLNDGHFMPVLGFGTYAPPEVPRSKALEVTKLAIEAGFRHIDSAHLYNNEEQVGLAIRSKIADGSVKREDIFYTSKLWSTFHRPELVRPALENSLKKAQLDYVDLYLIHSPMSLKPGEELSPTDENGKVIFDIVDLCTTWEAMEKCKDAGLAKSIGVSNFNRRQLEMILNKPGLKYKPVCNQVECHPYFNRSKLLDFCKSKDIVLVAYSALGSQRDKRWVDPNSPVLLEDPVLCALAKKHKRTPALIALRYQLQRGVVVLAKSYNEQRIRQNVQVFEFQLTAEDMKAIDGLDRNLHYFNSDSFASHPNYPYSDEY

[8] = system: CWR22R; assay: Antiproliferative activity against human 22Rv1 cells after 72 hrs by sulforhodamine B colorimetric assay; format: functional, cell-based; conditions: 22Rv1, 72 h
[9] = system: CWR22R; assay: Reduction in PSA expression level in human 22Rv1 cells by Western blot analysis; format: functional, cell-based
In short: (§2)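 22RV1 treated for 72 h at three concentrations. Viable cells lysed in RIPA buffer with protease inhibitors, protein measured by Bradford, 20 µg run on SDS-PAGE and transferred to nitrocellulose. Probed overnight at 4 °C with goat polyclonal anti-PSA (1:500), β-actin as reference, HRP secondary, ECL detection; Ponceau staining as loading check.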

[10] = molecular target: T5, Aldo-keto reductase family 1 member C3 (Homo sapiens) (UniProt P42330); assay: Inhibition of AKR1C3-mediated testosterone production in human 22Rv1 cells preincubated for 1 hr followed by androstenedione addition and measured after 24 hrs by ELISA; format: cell-based
T5 sequence (whole entry): T4 sequence (P42330 whole entry)
In short: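 22RV1 at 30,000 cells/well in RPMI with 10% charcoal-stripped serum, 37 °C, 5% CO2, 24 h. Inhibitor added at 4 concentrations for 1 h, then androstenedione 28 nM; further 24 h. Testosterone in supernatant quantified by ELISA. Means of two separate experiments, each in triplicate.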

[11] = system: CWR22R; assay: Potency index, ratio of IC50 for flufenamic acid to IC50 for test compound for antiproliferative activity against human 22Rv1 cells after 72 hrs by sulforhodamine B colorimetric assay; format: functional
[12] = system: CWR22R; assay: Antiproliferative activity against human 22Rv1 cells assessed as inhibition of cell proliferation at 100 uM after 72 hrs by sulforhodamine B colorimetric assay; format: functional; conditions: 22Rv1, 72 h
[13] = system: CWR22R; assay: Reduction in PSA expression level in human 22Rv1 cells at 1 to 30 uM by Western blot analysis; format: functional, cell-based; in short: as §2

Prostaglandin G/H synthase 2 (Homo sapiens), sequence (P35354 whole entry, looked up): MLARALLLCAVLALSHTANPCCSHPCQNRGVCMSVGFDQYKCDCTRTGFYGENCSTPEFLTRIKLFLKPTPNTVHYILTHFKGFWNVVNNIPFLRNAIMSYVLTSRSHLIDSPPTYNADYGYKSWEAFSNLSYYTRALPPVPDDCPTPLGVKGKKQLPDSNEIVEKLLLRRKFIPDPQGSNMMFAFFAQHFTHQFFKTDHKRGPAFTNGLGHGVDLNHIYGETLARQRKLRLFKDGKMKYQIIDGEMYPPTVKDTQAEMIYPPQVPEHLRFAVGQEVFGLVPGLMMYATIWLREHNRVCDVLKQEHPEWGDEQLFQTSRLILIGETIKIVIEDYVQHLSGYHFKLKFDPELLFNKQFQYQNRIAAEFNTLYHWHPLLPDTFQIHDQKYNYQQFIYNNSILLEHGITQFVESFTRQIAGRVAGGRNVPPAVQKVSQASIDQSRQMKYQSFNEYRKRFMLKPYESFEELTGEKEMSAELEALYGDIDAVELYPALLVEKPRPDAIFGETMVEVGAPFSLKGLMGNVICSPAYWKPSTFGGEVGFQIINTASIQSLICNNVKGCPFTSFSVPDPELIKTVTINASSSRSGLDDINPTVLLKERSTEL

| SMILES | IC50 [1] | Activity [2] | IC50 [3] | inhibition at 100 µM [4] | inhibition at 100 µM [5] | Activity [6] | IC50 [7] | IC50 [8] | Activity [9] | inhibition [10] | Ratio IC50 [11] | inhibition at 100 µM [12] | Activity [13] |
| --- | --- | --- | --- | --- | --- | --- | --- | --- | --- | --- | --- | --- | --- |
| Oc1noc2cccc(Nc3cc(C(F)(F)F)cc(C(F)(F)F)c3)c12 | 119 µM | 10 - 25% | > 100 µM | 0% | 2.1% | 10 - 25% | – | – | – | – | – | – | – |
| Oc1noc2cccc(Nc3cccc(S(F)(F)(F)(F)F)c3)c12 | 4.29 µM | – | > 100 µM | 4.3% | 0% | – | 0.31 µM | 64.9 µM | – | – | – | – | – |
| Oc1noc2cccc(Nc3cccc(C(F)(F)F)c3)c12 | 4.38 µM | – | > 100 µM | 13% | 29% | – | 0.55 µM | 64.8 µM | – | – | – | – | – |
| COc1ccc(Cn2nnc(O)c2C(=O)Nc2cccc(C(F)(F)F)c2)cc1OC | 108 µM | – | > 100 µM | 0.87% | 0% | – | 0.4 µM | 59.2 µM | Dose-dependent effect | – | – | – | – |
| O=C(Nc1cccc(C(F)(F)F)c1)c1c(O)nnn1Cc1ccc(OC(F)(F)F)cc1 | 54.9 µM | 10 - 25% | > 100 µM | 0% | 0% | 10 - 25% | 0.19 µM | 31.3 µM | Dose-dependent effect | Dose-dependent effect | >=4 | – | – |
| O=[N+]([O-])c1cccc(Nc2cccc3onc(O)c23)c1 | 5.7 µM | – | > 100 µM | 0.37% | 0% | – | 1.41 µM | > 100 µM | – | – | – | 31.1% | – |
| Oc1noc2ccc(Nc3cccc(C(F)(F)F)c3)cc12 | 66.9 µM | – | > 100 µM | 0% | 29% | – | 3.48 µM | 74.8 µM | – | – | – | – | – |
| COc1ccc(Cn2nnc(O)c2C(=O)Nc2cccc(C(F)(F)F)c2)cc1 | – | – | – | – | – | – | – | – | – | – | – | – | inactive |
